Bioassay records (PubChem BioAssay)
IMP-1 inh: blocks Pseudomonas aeruginosa IMP-1 metallo-beta-lactamase | purified IMP-1, nitrocefin hydrolysis, epi-absorbance fluorescence | inhibition, % at 5.6 µM | hit rate 0.45% among 290,000 | AID 1556;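 active = inhibition above the mean plus 3 SD of all compounds in the same screening run, cut at about 4.5% in these data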;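 note: 0% = IMP-1 with DMSO and 100% = DMSO wells lacking enzyme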
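Assay system: purified IMP-1; Quantity: IMP-1 0.2 nM before substrate addition; Medium: HEPES buffer pH 7.1 with ZnSO4 and Brij 35; Incubation: 15 min enzyme–compound preincubation, then 25 min nitrocefin reaction, 25 °C; Signal: fluorescence quenching readout, ex 480/em 530 nm; Controls: DMSO with and without IMP-1; Repeats: singlicate testing.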
NALP1 inh: inhibitors of NALP1 inflammasome in yeast. S. cerevisiae NALP1/ASC/caspase-1 growth, X-gal OD620, 72 h. inhibition, % at 10 µM. hit rate 0.61% among 280,000. AID 2071; in the data active = inhibition mostly above about 24%, no sharp cut-off; inactive = mostly below about 32%
PolyA inhibitor: yeast polyadenylation inhibition; S. cerevisiae SKY197-pL101 polyadenylation reporter, beta-gal luminescence; efflux-impaired pdr1/pdr3 knockout yeast; score 100 = 6 SD above DMSO; activity score, % at 12 µM; hit rate 0.02% among 300,000;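 active = lowest replicate activity score at least 50, where 100 means six control SD above control mean; inconclusive = lowest score under 50 but half or more replicates reach 50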;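 note: yeast exposed to compound for 9 h at 30 °C; higher score means more reporter readthrough which indicates perturbed polyadenylation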
SUMO Mot1 rescue: blocks SUMOylation pathway, rescuing yeast Mot1-301 growth. growth rescue, % at 18.8 µM. S. cerevisiae Mot1-301 growth rescue, ATP luminescence, 38.5C; percent above DMSO median, 100 means doubled. hit rate 1% among 320,000;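 active = every valid replicate shows activation above 250% relative to neutral control wells; inactive = the rest, any valid replicate at or below 250%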;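 note: OY570 slx delta 5 strain wells were the positive control but not used for scaling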
NALP3 yeast inh: NALP3 inhibition in yeast; Yeast reconstituted NLRP3/ASC/caspase-1, beta-gal luminescence, 24 h; inhibition, % at 10 µM; hit rate 0.39% among 330,000; AID 2825;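 active = inhibition of 50% or more; inactive = inhibition below 50%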;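 note: plate controls were induced DMSO wells for no effect and uninduced yeast grown without galactose for full effect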
VIM-2 inh: blocks Pseudomonas aeruginosa VIM-2 metallo-beta-lactamase | hit rate 0.89% among 290,000 | purified VIM-2, nitrocefin hydrolysis, epi-absorbance fluorescence | inhibition, % at 5.6 µM;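 active = inhibition above the mean of all tested compounds plus 3 SD, cutoff set per screening run, cut at about 7.5% in these data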;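 note: red hydrolysis product quenches plate fluorescence so inhibitors raise well fluorescence; 0% = enzyme with DMSO and 100% = DMSO without enzyme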
* hit, by the source's call; ? = inconclusive; · = not tested or not shown; + = active, no number. A selection: hits, their analogues and other compounds. The true share with any hit is near 2.9%.

SMILES | IMP-1 inh | NALP1 inh | PolyA inhibitor | SUMO Mot1 rescue | NALP3 yeast inh | VIM-2 inh
COc1ccccc1OCCN1CSC(=S)N(C)C1 | 0 | 108* | -86 | + | 38 | -5
O=c1c2[nH]c3ccc(F)cc3c2ncn1CCCn1ccnc1 | 0 | 12 | -15 | -2 | 3 | 8.0*
Cc1ccc(C(=O)Nc2cc3[nH]c(=O)oc3cc2C)cc1 | -4 | -17 | 7 | 303* | 14 | -7
N=C1C(c2nc(-c3ccc(F)cc3)cs2)=C(O)CN1CCCN1CCOCC1 | 0 | -3 | -4 | 27 | 11 | 12*
Cc1ccc2nc(N(CCCN(C)C)C(=O)c3ccc4c(c3)CCCC4)sc2c1 | -4 | 52* | 1 | -14 | 40 | -4
Cc1ccc(-c2nc3c(=O)n(C)c4ccccc4c3o2)cc1 | -1 | 1 | -34 | -6 | 13 | 1
Nc1nc(/C=C/c2ccc(F)cc2)nc(-c2ccccc2O)n1 | 1 | 17 | 3 | -15 | 21 | 1
Cc1cc(C)n2nc(C(=O)NC3CCCc4ccccc43)nc2n1 (stereo not drawn) | -1 | 0 | -3 | · | 12 | -2
COC(=O)c1cc(C(=O)N2CCN(c3ccccc3OC)CC2)cc([N+](=O)[O-])c1 | -4 | -5 | 11 | 27 | 13 | -2
O=C(CSCc1cc(=O)n2ccsc2n1)Nc1ccccc1 | 0 | 23 | 9 | 235 | 3 | -2
Cc1[nH]n(-c2ccc([N+](=O)[O-])cc2)c(=O)c1/C=N/N1CCOCC1 | 0 | 3 | · | -24 | -2 | -3
NC(=S)c1cc2cc(Cl)ccc2oc1=O | 7.0* | · | -33 | -20 | 9 | 2
Cc1ccc(N2C(=O)CC(Sc3ccccc3C(=O)O)C2=O)cc1C (stereo not drawn) | -2 | 36* | -24 | -6 | 21 | -1
CCN(CC)CCNC(=O)c1cn(CC)c2cc(N3CCN(C(=O)c4ccco4)CC3)c(F)cc2c1=O | -4 | 2 | 3 | 5 | 17 | 4
COc1cc2[nH]c3ccccc3c2cc1C | · | 22* | 15 | -2 | 28 | ·
O=C1c2ccccc2S(=O)(=O)N1Cc1nnc(-c2ccccc2Br)o1 | -1 | -5 | -4 | · | · | 4
Cc1cc(C)cc(N2C(=O)CC(Sc3ccccc3C(=O)O)C2=O)c1 (stereo not drawn) | 0 | 10 | 6 | 5 | 18 | -1
COc1ccccc1Nc1c2c(nc3ccc(N)cc13)CCCC2 | -4 | · | 11 | -18 | 13 | 8.7*
Cc1ccccc1C(=O)N1CCC(n2nccc2NC(=O)CCOc2ccccc2)CC1 | 1 | 10 | 4 | -28 | 0 | 0
O=c1c(=O)n(O)c2ccccc2n1O | 11* | -9 | 2 | 50 | -2 | 4
O=C(c1cc2cc(Cl)ccc2oc1=O)N1CCOCC1 | 1 | 6 | -8 | -12 | 6 | 0
O=C(Nc1cccc([N+](=O)[O-])c1)c1cccc(C(=O)Nc2cccc([N+](=O)[O-])c2)c1 | 8.7* | 6 | -3 | 9 | 5 | -1
COc1ccccc1CN(C)S(=O)(=O)c1cccs1 | -2 | 16 | -1 | -21 | 29 | 0
O=C(Cn1c2ccccc2c2nc3n(c(=O)c21)CCCS3)Nc1ccccc1 | 0 | 0 | -39 | 3 | 3 | 1
O=C(CCS(=O)(=O)c1ccc(Cl)cc1)N1CCN(c2ccccc2F)CC1 | -3 | 28* | 12 | 186 | 19 | -4
SMILES | IMP-1 inh | NALP1 inh | PolyA inhibitor | SUMO Mot1 rescue | NALP3 yeast inh | VIM-2 inh
O=C(COC(=O)/C=C/c1ccc(S(=O)(=O)N2CCOCC2)cc1)NCc1ccc2c(c1)OCO2 | -3 | -15 | 25 | 1 | 18 | -2
Cc1cc(OC(C)C(=O)NCC(O)c2ccccc2)c2c(C)c(C)c(=O)oc2c1 (stereo not drawn) | -3 | 13 | 9 | -3 | 13 | -1
O=c1c2ccccc2nnn1Cc1ccccc1Cl | -1 | 9 | -9 | 46 | -20 | -3
Cc1cc(=O)oc2cc(OC(C)C(=O)NC3CCN(Cc4ccccc4)CC3)ccc12 (stereo not drawn) | -2 | 2 | -6 | -12 | 13 | 0
O=C(CN1CCN(c2cccc(C(F)(F)F)c2)CC1)NCc1ccccc1 | -1 | · | -40 | -12 | -10 | -4
COc1cccc(NC(=O)Cn2c3ccccc3c3nc4n(c(=O)c32)CCCS4)c1 | 4.8* | 19 | -19 | -15 | 12 | 2
O=C(C1CC1)N1CCc2cc(S(=O)(=O)NCc3ccccc3)ccc21 | -4 | 20 | -6 | -4 | 3 | -1
Cc1ccc(N/C(N)=N/c2nc3c(c(=O)[nH]2)CCCC3)c(C)c1 | 5.0* | -10 | -9 | -3 | 16 | -1
Cc1ccc2cc(CN(CCCN(C)C)C(=S)NCc3ccccc3)c(=O)[nH]c2c1C | -2 | 24 | -3 | -5 | 9 | 9.8*
CCN(CC(=O)NCc1ccc(F)cc1)Cc1cc(=O)n2ccsc2n1 | 7.6* | -18 | 12 | · | -9 | -4
C/C(=N\NC(=O)C(N)=O)c1cccc([N+](=O)[O-])c1 | 15* | 2 | -12 | 8 | 13 | -2
O=[N+]([O-])c1ccc(NCCCN2CCOCC2)c([N+](=O)[O-])c1 | -1 | 18 | -9 | 600* | 11 | 0
COCCCN1CC(=O)N2C(c3ccc(OC)c(OC)c3)c3[nH]c4ccccc4c3C[C@H]2C1=O (stereo partly drawn) | -3 | 7 | 12 | 305* | 5 | -2
OCC[C@H]1C[C@@H](O)[C@H](O)[C@]2(Cc3ccccc3CO2)O1 | · | · | · | -8 | 15 | ·
CCOC(=O)c1sc(NC(=O)c2ccoc2C)c(C(N)=O)c1C | 0 | 11 | -1 | 17 | 15 | 8.0*
COc1cccc2c1C(=O)C=C(C)C2=O | 0 | 96* | -27 | 30 | 13 | -1
CCn1c2ccccc2c2cc(CNCc3ccc(OC)cc3OC)ccc21 | -2 | 23* | -14 | 3 | 36 | -7
Cc1c(C)c2ccc(OC(C)C(=O)NC3CC(C)(C)NC(C)(C)C3)cc2oc1=O (stereo not drawn) | -2 | 2 | 9 | 97 | 3 | 7
CCCCCC1CCC(C(=O)O)CC1 (stereo not drawn) | -1 | 27* | -8 | -11 | 35 | 0
Nc1ncc(S(=O)(=O)c2ccc(Cl)cc2)c(N)n1 | 0 | 17 | -2 | 21 | 8 | 0
